Results on three molecules are retold here after ChEMBL document CHEMBL1154561, “Bioactive compounds from Combretum erythrophyllum” (J Nat Prod, 2000).

The test system of assay [1] is Saccharomyces cerevisiae. Description: Inhibition of Saccharomyces cerevisiae RS321NYCp50 in galactose medium by microtiter plate assay. It counts as functional, organism-based. Put shortly:
(§1)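 Yeast in minimal medium with galactose or glucose at 2% final. Samples are dissolved in 10% DMSO at 10× final concentration and added 1:10 to the cell suspension in triplicate, with 10% DMSO wells as controls. Plates are incubated at 30 °C in high humidity for 48-72 h and read when control growth reaches OD 0.15-0.25. Inhibition = 1 − (ODtest − ODblank)/(ODplate median − ODblank); IC50 in µg/mL.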

Assay [2] has as its system Saccharomyces cerevisiae. Description: Inhibition of pRAD52 recombination repair gene/topoisomerase 1 deficient Saccharomyces cerevisiae RS321N carrying pRAD52 in galactose medium by microtiter plate assay. In kind it is functional, organism-based. In short, it runs like this: as §1
Assay [3] has as its system Saccharomyces cerevisiae. Nature of the assay: Inhibition of pRAD52 recombination repair gene/topoisomerase 1 deficient Saccharomyces cerevisiae RS321N carrying pRAD52 in glucose medium by microtiter plate assay. In kind it is functional, organism-based. Put shortly:
as §1

For another assay, the system named is HeLa. Nature of the assay: Cytotoxicity against human HeLa cells by XTT assay. It counts as functional, cell-based. Background: Formazan colour is commonly taken as a measure of viable cells.
The next assay deals with A549. Description: Cytotoxicity against human A549 cells by XTT assay. It counts as functional, cell-based.
Assay [4] deals with Saccharomyces cerevisiae. Description: Inhibition of Saccharomyces cerevisiae RS188 expressing wild type erg6 by agar diffusion assay. In kind it is functional, organism-based. In general terms: Agar diffusion results depend on both activity and mobility in agar.
The test system of assay [5] is Saccharomyces cerevisiae. Nature of the assay: Inhibition of Saccharomyces cerevisiae RS321 expressing Rad52.erg6.top1 by agar diffusion assay. In kind it is functional.
Assay [6] deals with Saccharomyces cerevisiae. Description: Inhibition of Saccharomyces cerevisiae RS322 expressing Rad52.erg6 by agar diffusion assay. It counts as functional.

In brackets after ≈: the same amount, converted by molar mass.

With `COc1ccc(/C=C\c2cc(OC)c(OC)c(OC)c2)c(O[C@H]2O[C@@H](CO)[C@H](O)[C@@H](O)[C@@H]2O)c1O`, the IC50 is 13 µg/mL (≈ 26.3 µM) in the assay on Saccharomyces cerevisiae [1]; greater than 100 µg/mL in the assay on Saccharomyces cerevisiae [2]; 3 µg/mL in the assay on Saccharomyces cerevisiae [3]; 1.5 µg/mL (≈ 3.03 µM) in the assay on HeLa; 7 µg/mL (≈ 14.2 µM) in the assay on A549.

Take `COc1ccc(CCc2cc(OC)c(OC)c(OC)c2)c(O[C@H]2O[C@@H](CO)[C@H](O)[C@@H](O)[C@@H]2O)c1O`: the IC50 in the assay with Saccharomyces cerevisiae [1] is 25 µg/mL (≈ 50.4 µM); with Saccharomyces cerevisiae [2], greater than 100 µg/mL; with Saccharomyces cerevisiae [3] it was greater than 100 µg/mL. For the same molecule, the IC12 in the assay with Saccharomyces cerevisiae [4], in the assay with Saccharomyces cerevisiae [5] and with Saccharomyces cerevisiae [6] was greater than 100 µg/mL throughout.

Turning to `COc1ccc(/C=C\c2cc(OC)c(OC)c(OC)c2)c(O)c1O` [COMBRETASTATIN A-1], the IC50 in the assay with Saccharomyces cerevisiae [1] was 1.8 µg/mL (≈ 5.42 µM); in the assay with Saccharomyces cerevisiae [2] it was 53 µg/mL; in the assay on Saccharomyces cerevisiae [3], 18 µg/mL. Further, the figures for the IC12 in the assay on Saccharomyces cerevisiae [4], in the assay with Saccharomyces cerevisiae [5] and with Saccharomyces cerevisiae [6] were 80.1 µg/mL, 2.2 µg/mL and 33.5 µg/mL, respectively.

One may read the IC50 as the concentration at which inhibition is half-maximal.
